Results from ChEMBL document CHEMBL1147647, “Second generation, orally active, antimalarial, artemisinin-derived trioxane dimers with high stability, efficacy, and anticancer activity” (J Med Chem, 2006).
Calls of active or inactive are those of the source. The calls are words filed in the database; no cut-off is given here.

Columns and labels:
Plasmodium falciparum [1] = assay: Antimalarial activity against chloroquine-sensitive Plasmodium falciparum NF54 in mice (Mus musculus) by peroral dose; format: functional; conditions: NF54, po
Outline: (§1)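 In mice, a single dose of 3, 10 or 30 mg/kg was given orally or subcutaneously. ED50 in mg/kg was derived from these doses following a published protocol.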

Plasmodium falciparum [2] = assay: Antimalarial activity against chloroquine-sensitive Plasmodium falciparum NF54 in mice (Mus musculus) by subcutaneous dose; format: functional; conditions: NF54, sc; outline: as §1
HeLa = assay: Antiproliferative activity against HeLa cell line; format: functional, cell-based; conditions: Homo sapiens
Outline: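 HeLa human cervical cancer cells were tested in vitro with an XTT tetrazolium colorimetric proliferation assay, using a modified version of a reported protocol. IC50 was determined.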

Plasmodium falciparum [3] = assay: Antimalarial activity against chloroquine-sensitive Plasmodium falciparum NF54; format: functional, organism-based
SK-MEL-5 = assay: Antiproliferative activity against SK-MEL-5 cell line; format: functional, cell-based; conditions: Homo sapiens
Outline: (§2)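 Growth inhibition was tested in vitro across the NCI Developmental Therapeutics Program 60-line human cancer panel at nanomolar to micromolar concentrations.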

HOP-92 = assay: Antiproliferative activity against HOP92 cell line; format: functional, cell-based; conditions: Homo sapiens; outline: as §2
BT-549 = assay: Antiproliferative activity against BT549 cell line; format: functional, cell-based; conditions: Homo sapiens; outline: as §2

| SMILES | ED50 (Plasmodium falciparum [2]) | IC50 (Plasmodium falciparum [3]) | also measured |
| --- | --- | --- | --- |
| C[C@H]1[C@@H](Cc2cc(CO)c(CO)cc2C[C@H]2O[C@@H]3O[C@]4(C)CC[C@H]5[C@H](C)CC[C@@H]([C@H]2C)[C@@]35OO4)O[C@@H]2O[C@]3(C)CC[C@H]4[C@H](C)CC[C@@H]1[C@@]24OO3 | 0.06 mg/kg | 0.77 nM | ED50 (Plasmodium falciparum [1]): 2.6 mg/kg; IC50 (HeLa): 46.5 nM |
| C[C@H]1[C@H](OC(=O)CCC(=O)[O-])O[C@@H]2O[C@@]3(C)CC[C@H]4[C@H](C)CC[C@@H]1[C@@]24OO3.[Na+] [SODIUM ARESUNATE] | 2.2 mg/kg | – | ED50 (Plasmodium falciparum [1]): 4 mg/kg |
| C=C(C[C@H]1O[C@@H]2O[C@]3(C)CC[C@H]4[C@H](C)CC[C@@H]([C@H]1C)[C@@]24OO3)C(=C)C[C@H]1O[C@@H]2O[C@]3(C)CC[C@H]4[C@H](C)CC[C@@H]([C@H]1C)[C@@]24OO3 | – | 2.9 nM | – |
| CCOP(=O)(OCC)OCc1cc(C[C@H]2O[C@@H]3O[C@]4(C)CC[C@H]5[C@H](C)CC[C@@H]([C@H]2C)[C@@]35OO4)c(C[C@H]2O[C@@H]3O[C@]4(C)CC[C@H]5[C@H](C)CC[C@@H]([C@H]2C)[C@@]35OO4)cc1COP(=O)(OCC)OCC | – | 3 nM | – |
| COC(=O)c1cc(C[C@H]2O[C@@H]3O[C@]4(C)CC[C@H]5[C@H](C)CC[C@@H]([C@H]2C)[C@@]35OO4)c(C[C@H]2O[C@@H]3O[C@]4(C)CC[C@H]5[C@H](C)CC[C@@H]([C@H]2C)[C@@]35OO4)cc1C(=O)OC | 0.71 mg/kg | 1.6 nM | Activity (SK-MEL-5): Active; Activity (HOP-92): Active; IC50 (HeLa): 500 nM; Activity (BT-549): Active |
| C[C@H]1[C@@H](Cc2cc3c(cc2C[C@H]2O[C@@H]4O[C@]5(C)CC[C@H]6[C@H](C)CC[C@@H]([C@H]2C)[C@@]46OO5)COP(=O)(Oc2ccccc2)OC3)O[C@@H]2O[C@]3(C)CC[C@H]4[C@H](C)CC[C@@H]1[C@@]24OO3 (some centres not stated) | – | 3.7 nM | – |
| C[C@@H]1CC[C@H]2[C@@H](C)C(=O)O[C@@H]3O[C@@]4(C)CC[C@@H]1[C@]32OO4 [ARTEMISININ] | – | 6.6 nM | – |
| C[C@H]1[C@@H](Cc2cc(C(=O)O)c(C(=O)O)cc2C[C@H]2O[C@@H]3O[C@]4(C)CC[C@H]5[C@H](C)CC[C@@H]([C@H]2C)[C@@]35OO4)O[C@@H]2O[C@]3(C)CC[C@H]4[C@H](C)CC[C@@H]1[C@@]24OO3 | – | 360 nM | – |
